{"source": "ChEMBL document CHEMBL3272343", "about": "“Etodolic acid and related compounds. Chemistry and antiinflammatory actions of some potent di- and trisubstituted 1, 3, 4, 9-tetrahydropyrano[3, 4-b]indole-1-acetic acids” (J Med Chem, 1976)", "key": {"Rattus norvegicus [1]": {"system": "Rattus norvegicus", "experiment": "Antiinflammatory activity in rat assessed as inhibition of adjuvant-induced arthritis at 25 mg/kg administered for 9 days into foot pad 14 days after adjuvant challenge measured on day 22 by mercury displacement analysis", "assay_type": "functional, organism-based", "parameters": "dose 25 mg/kg", "summary_of_the_method": "(§1)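 Therapeutic test in groups of six rats with adjuvant arthritis (Mycobacterium butyricum in mineral oil, left hind foot pad). Oral treatment ran from day 14 to day 22 (9 po doses). Injected-paw volume was measured by mercury displacement. Rats whose paw shrank by 0.5 ml or more were scored as showing a therapeutic effect; smaller changes counted as negative.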"}, "Rattus norvegicus [2]": {"system": "Rattus norvegicus", "experiment": "Antiinflammatory activity in rat assessed as inhibition of adjuvant-induced arthritis administered for 9 days into foot pad 14 days after adjuvant challenge measured on day 22 by mercury displacement analysis", "assay_type": "functional", "summary_of_the_method": "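Oral dosing in groups of six rats with established adjuvant arthritis (Mycobacterium butyricum in mineral oil, injected into left hind foot pad). Treatment ran from day 14 to day 22 (9 po administrations). Injected-paw volume was measured by mercury displacement. A decrease of 0.5 ml or more counted as a therapeutic effect. ED50 was derived by probit analysis of responder counts. Maximum screening dose was 100 mg/kg.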"}, "Rattus norvegicus [3]": {"system": "Rattus norvegicus", "experiment": "Antiinflammatory activity in po dosed rat assessed as inhibition of carrageenin-induced paw edema", "assay_type": "functional"}, "[4]": {"experiment": "Gastrointestinal toxicity in 8 hrs starved po dosed Charles River rat assessed as ulcerogenic effect after 18 hrs", "assay_type": "organism-based", "conditions": "in vivo, read-out: UD50", "summary_of_the_method": "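Acute ulcerogenicity in male Charles River rats (180–200 g), housed in individual cages and starved 8 hr before oral dosing. UD50 was calculated graphically.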"}, "[5]": {"experiment": "Therapeutic index, ratio of UD50 for 8 hrs starved po dosed Charles River rat to ED50 for rat assessed as inhibition of adjuvant-induced arthritis", "assay_type": "organism-based", "conditions": "in vivo, read-out: TI", "summary_of_the_method": "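Ratio of UD50 to ED50. UD50 came from starved (8 hr) male Charles River rats dosed orally and was calculated graphically. ED50 came from the 9-dose oral adjuvant-arthritis therapeutic test (day 14–22, mercury-displacement paw volume, ≥0.5 ml decrease as responder) and was derived by probit analysis.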"}, "Rattus norvegicus [6]": {"system": "Rattus norvegicus", "experiment": "Antiinflammatory activity in rat assessed as inhibition of adjuvant-induced arthritis at 50 mg/kg administered for 9 days into foot pad 14 days after adjuvant challenge measured on day 22 by mercury displacement analysis", "assay_type": "functional, organism-based", "parameters": "dose 50 mg/kg", "summary_of_the_method": "as §1"}, "Rattus norvegicus [7]": {"system": "Rattus norvegicus", "experiment": "Antiinflammatory activity in rat assessed as inhibition of adjuvant-induced arthritis at 20 mg/kg administered for 9 days into foot pad 14 days after adjuvant challenge measured on day 22 by mercury displacement analysis", "assay_type": "functional, organism-based", "parameters": "dose 20 mg/kg", "summary_of_the_method": "as §1"}}, "note": "Active and inactive are the calls of the source. The rule behind the calls is not given here."}
{"compound": "CCC1(CC(=O)O)OCCc2c1[nH]c1ccc(Br)cc21", "note": "(centres undefined)", "values": [{"measurement": "inhibition", "setting": "Rattus norvegicus [1]", "result": "inactive"}]}
{"compound": "CCCC1(CC(=O)O)OCCc2c1[nH]c1ccc(C)cc21", "note": "(centres undefined)", "values": [{"measurement": "inhibition", "setting": "Rattus norvegicus [1]", "result": "inactive"}]}
{"compound": "CCCC1(CC(=O)O)OCCc2c1[nH]c1c(CC)cccc21", "note": "(centres undefined)", "values": [{"measurement": "ED50", "setting": "Rattus norvegicus [2]", "result": 7.4, "unit": "mg/kg"}]}
{"compound": "CCCC1(CC(=O)O)OCCc2c1[nH]c1c(C)c(Cl)ccc21", "note": "(centres undefined)", "values": [{"measurement": "ED50", "setting": "Rattus norvegicus [2]", "result": 3.4, "unit": "mg/kg"}]}
{"compound": "CCC1(CC(=O)O)OCCc2c1[nH]c1c(C)c(Cl)ccc21", "note": "(centres undefined)", "values": [{"measurement": "ED50", "setting": "Rattus norvegicus [2]", "result": 0.6, "unit": "mg/kg"}, {"measurement": "ED30", "setting": "Rattus norvegicus [3]", "result": 15, "unit": "mg/kg"}, {"measurement": "TD50 at 18 h", "setting": "[4]", "result": 25, "unit": "mg/kg"}, {"measurement": "selectivity ratio", "setting": "[5]", "result": 41}]}
{"compound": "CCCC1(CC(=O)O)OCCc2c1[nH]c1cccc(C)c21", "note": "(centres undefined)", "values": [{"measurement": "ED50", "setting": "Rattus norvegicus [2]", "result": 10, "unit": "mg/kg"}]}
{"compound": "CCCC1(CC(=O)O)OCCc2c1[nH]c1c(C)cccc21", "note": "(centres undefined)", "values": [{"measurement": "ED50", "setting": "Rattus norvegicus [2]", "result": 11.8, "unit": "mg/kg"}]}
{"compound": "CCC1(CC(=O)O)OCCc2c1[nH]c1c(Cl)c(Cl)ccc21", "note": "(centres undefined)", "values": [{"measurement": "ED50", "setting": "Rattus norvegicus [2]", "result": 1.1, "unit": "mg/kg"}]}
{"compound": "CCC1(CC(=O)O)OCCc2c1[nH]c1c(OC)cccc21", "note": "(centres undefined)", "values": [{"measurement": "Activity", "setting": "Rattus norvegicus [1]", "result": "inactive"}]}
{"compound": "CCC1(CC(=O)O)OCCc2c1[nH]c1cc(F)ccc21", "note": "(centres undefined)", "values": [{"measurement": "ED50", "setting": "Rattus norvegicus [2]", "result": 3, "unit": "mg/kg"}]}
{"compound": "CCC1(CC(=O)O)OCCc2c1[nH]c1c(Cl)cccc21", "note": "(centres undefined)", "values": [{"measurement": "ED50", "setting": "Rattus norvegicus [2]", "result": 2.4, "unit": "mg/kg"}]}
{"compound": "CCCC1(CC(=O)O)OCCc2c1[nH]c1cc(C)ccc21", "note": "(centres undefined)", "values": [{"measurement": "inhibition", "setting": "Rattus norvegicus [6]", "result": "inactive"}]}
{"compound": "CCCC1(CC(=O)O)OCCc2c1[nH]c1cc(OC)ccc21", "note": "(centres undefined)", "values": [{"measurement": "inhibition", "setting": "Rattus norvegicus [1]", "result": "inactive"}]}
{"compound": "CCC1(CC(=O)O)OCCc2c1[nH]c1c(C(C)C)cccc21", "note": "(centres undefined)", "values": [{"measurement": "ED50", "setting": "Rattus norvegicus [2]", "result": 1.6, "unit": "mg/kg"}]}
{"compound": "CCC1(CC(=O)O)OCCc2c1[nH]c1c(C)c(F)ccc21", "note": "(centres undefined)", "values": [{"measurement": "ED50", "setting": "Rattus norvegicus [2]", "result": 0.9, "unit": "mg/kg"}, {"measurement": "ED30", "setting": "Rattus norvegicus [3]", "result": 37, "unit": "mg/kg"}, {"measurement": "TD50 at 18 h", "setting": "[4]", "result": 26, "unit": "mg/kg"}, {"measurement": "selectivity ratio", "setting": "[5]", "result": 29}]}
{"compound": "CCC1(CC(=O)O)OCCc2c1[nH]c1c(C)cccc21", "note": "(centres undefined)", "values": [{"measurement": "ED50", "setting": "Rattus norvegicus [2]", "result": 4.3, "unit": "mg/kg"}]}
{"compound": "CCC1(CC(=O)O)OCCc2c1[nH]c1ccc(F)cc21", "note": "(centres undefined)", "values": [{"measurement": "ED50", "setting": "Rattus norvegicus [2]", "result": 5, "unit": "mg/kg"}]}
{"compound": "CCCc1cccc2c3c([nH]c12)C(CC)(CC(=O)O)OCC3", "note": "(centres undefined)", "values": [{"measurement": "ED50", "setting": "Rattus norvegicus [2]", "result": 0.4, "unit": "mg/kg"}, {"measurement": "ED30", "setting": "Rattus norvegicus [3]", "result": 10, "unit": "mg/kg"}, {"measurement": "TD50 at 18 h", "setting": "[4]", "result": 20, "unit": "mg/kg"}, {"measurement": "selectivity ratio", "setting": "[5]", "result": 50}]}
{"compound": "CCC1(CC(=O)O)OCCc2c1[nH]c1cccc(Cl)c21", "note": "(centres undefined)", "values": [{"measurement": "ED50", "setting": "Rattus norvegicus [2]", "result": 7, "unit": "mg/kg"}]}
{"compound": "CCCC1(CC(=O)O)OCCc2c1[nH]c1cc(Cl)ccc21", "note": "(centres undefined)", "values": [{"measurement": "ED50", "setting": "Rattus norvegicus [2]", "result": 3.7, "unit": "mg/kg"}]}
{"compound": "CCC1(CC(=O)O)OCCc2c1[nH]c1c(C)ccc(C)c21", "note": "(centres undefined)", "values": [{"measurement": "ED50", "setting": "Rattus norvegicus [2]", "result": 3.2, "unit": "mg/kg"}]}
{"compound": "CCC1(CC(=O)O)OCCc2c1[nH]c1c(OC)ccc(OC)c21", "note": "(centres undefined)", "values": [{"measurement": "ED50", "setting": "Rattus norvegicus [2]", "result": 100, "unit": "mg/kg"}]}
{"compound": "CCC1(CC(=O)O)OCCc2c1[nH]c1c(C3CCCC3)cccc21", "note": "(centres undefined)", "values": [{"measurement": "ED50", "setting": "Rattus norvegicus [2]", "result": "> 5", "unit": "mg/kg"}]}
{"compound": "CCCCc1cccc2c3c([nH]c12)C(CC)(CC(=O)O)OCC3", "note": "(centres undefined)", "values": [{"measurement": "inhibition", "setting": "Rattus norvegicus [7]", "result": "inactive"}]}
{"compound": "CCC(C)c1cccc2c3c([nH]c12)C(CC)(CC(=O)O)OCC3", "note": "(centres undefined)", "values": [{"measurement": "ED50", "setting": "Rattus norvegicus [2]", "result": 2.6, "unit": "mg/kg"}]}
{"compound": "CCC1(CC(=O)O)OCCc2c1[nH]c1c(C3CCCCC3)cccc21", "note": "(centres undefined)", "values": [{"measurement": "ED50", "setting": "Rattus norvegicus [2]", "result": "> 10", "unit": "mg/kg"}]}
{"compound": "CCC1(CC(=O)O)OCCc2c1[nH]c1cccc(C)c21", "note": "(centres undefined)", "values": [{"measurement": "ED50", "setting": "Rattus norvegicus [2]", "result": 11, "unit": "mg/kg"}]}
{"compound": "CCC1(CC(=O)O)OCCc2c1[nH]c1c(C(C)(C)C)cccc21", "note": "(centres undefined)", "values": [{"measurement": "ED50", "setting": "Rattus norvegicus [2]", "result": 1.9, "unit": "mg/kg"}]}
{"compound": "CCC1(CC(=O)O)OCCc2c1[nH]c1c(CC(C)C)cccc21", "note": "(centres undefined)", "values": [{"measurement": "ED50", "setting": "Rattus norvegicus [2]", "result": 5, "unit": "mg/kg"}]}
{"compound": "CCCc1cccc2c3c([nH]c12)C(CCC)(CC(=O)O)OCC3", "note": "(centres undefined)", "values": [{"measurement": "ED50", "setting": "Rattus norvegicus [2]", "result": 6, "unit": "mg/kg"}]}
{"compound": "CCC1(CC(=O)O)OCCc2c1[nH]c1c(Cl)ccc(Cl)c21", "note": "(centres undefined)", "values": [{"measurement": "ED50", "setting": "Rattus norvegicus [2]", "result": 5.5, "unit": "mg/kg"}]}
{"compound": "CCC1(CC(=O)O)OCCc2c1[nH]c1cc(C(F)(F)F)ccc21", "note": "(centres undefined)", "values": [{"measurement": "ED50", "setting": "Rattus norvegicus [2]", "result": 1.2, "unit": "mg/kg"}]}
{"compound": "CCC1(CC(=O)O)OCCc2c1[nH]c1c(C3CC3)cccc21", "note": "(centres undefined)", "values": [{"measurement": "ED50", "setting": "Rattus norvegicus [2]", "result": 1, "unit": "mg/kg"}]}
{"compound": "COc1ccc2c(c1)c(CC(=O)O)c(C)n2C(=O)c1ccc(Cl)cc1", "note": "[INDOMETHACIN]", "values": [{"measurement": "ED50", "setting": "Rattus norvegicus [2]", "result": 0.2, "unit": "mg/kg"}, {"measurement": "ED30", "setting": "Rattus norvegicus [3]", "result": 1.3, "unit": "mg/kg"}, {"measurement": "TD50 at 18 h", "setting": "[4]", "result": 6, "unit": "mg/kg"}, {"measurement": "selectivity ratio", "setting": "[5]", "result": 30}]}
{"compound": "CCC1(CC(=O)O)OCCc2c1[nH]c1c(Cl)c(C)ccc21", "note": "(centres undefined)", "values": [{"measurement": "ED50", "setting": "Rattus norvegicus [2]", "result": 4.1, "unit": "mg/kg"}]}
{"compound": "CCc1cccc2c3c([nH]c12)C(CC)(CC(=O)O)OCC3", "note": "(centres undefined) [ETODOLAC]", "values": [{"measurement": "ED50", "setting": "Rattus norvegicus [2]", "result": 0.7, "unit": "mg/kg"}, {"measurement": "TD50 at 18 h", "setting": "[4]", "result": 60, "unit": "mg/kg"}, {"measurement": "selectivity ratio", "setting": "[5]", "result": 85}]}
{"compound": "CCCCC1C(=O)N(c2ccccc2)N(c2ccccc2)C1=O", "note": "[PHENYLBUTAZONE]", "values": [{"measurement": "ED50", "setting": "Rattus norvegicus [2]", "result": 5.4, "unit": "mg/kg"}, {"measurement": "TD50 at 18 h", "setting": "[4]", "result": 100, "unit": "mg/kg"}]}
{"compound": "CCC1(CC(=O)O)OCCc2c1[nH]c1cc(Cl)ccc21", "note": "(centres undefined)", "values": [{"measurement": "ED50", "setting": "Rattus norvegicus [2]", "result": 3.2, "unit": "mg/kg"}]}
{"compound": "CCCC1(CC(=O)O)OCCc2c1[nH]c1cccc(Cl)c21", "note": "(centres undefined)", "values": [{"measurement": "ED50", "setting": "Rattus norvegicus [2]", "result": "> 25", "unit": "mg/kg"}]}
